Laboratory results reported in ChEMBL document CHEMBL1770086, “Design and synthesis of benzoxazole containing indole analogs as peroxisome proliferator-activated receptor-γ/δ dual agonists” (Bioorg Med Chem Lett, 2011).
Active and inactive are the calls of the source.

Legend:
Type in all cases: functional, cell-based
Conditions in all cases: CV-1
[1] = molecular target: T1, Peroxisome proliferator-activated receptor alpha (Mus musculus) (UniProt P23204); assay: Agonist activity at mouse PPARalpha expressed in CV1 cells co-expressing tk-PPRE-luciferase vector assessed as transient transactivation at 20 uM after 24 hrs by luciferase reporter gene assay relative to GW0746
T1 sequence (whole entry): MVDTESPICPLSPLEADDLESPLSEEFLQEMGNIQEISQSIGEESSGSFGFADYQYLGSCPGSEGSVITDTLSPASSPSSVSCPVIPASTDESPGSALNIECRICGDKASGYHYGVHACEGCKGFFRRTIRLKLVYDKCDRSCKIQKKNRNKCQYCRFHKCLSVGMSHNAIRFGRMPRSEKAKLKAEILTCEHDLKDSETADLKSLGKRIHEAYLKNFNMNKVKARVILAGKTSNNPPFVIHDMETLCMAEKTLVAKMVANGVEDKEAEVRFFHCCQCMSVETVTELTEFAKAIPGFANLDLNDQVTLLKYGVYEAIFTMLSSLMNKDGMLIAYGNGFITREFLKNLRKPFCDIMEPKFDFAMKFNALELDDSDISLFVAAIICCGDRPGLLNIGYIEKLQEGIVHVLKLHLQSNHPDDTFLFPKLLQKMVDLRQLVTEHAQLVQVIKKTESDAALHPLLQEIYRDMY
Procedure, shortened: (§1)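 CV-1 cells seeded at 1.5 × 10⁵ cells/well in DMEM with 10% FBS. Transient transfection for 6 h with PPAR expression vector, tk-PPRE-luciferase reporter and β-galactosidase plasmid, then 24 h of compound exposure. Luciferase read in cell lysates. β-gal read as absorbance at 410 nm. Activity expressed as luciferase/β-gal. Not active means below 10% transactivation at 20 µM. At least three separate experiments.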

[2] = molecular target: T2, Peroxisome proliferator-activated receptor gamma (Mus musculus) (UniProt P37238); assay: Agonist activity at mouse PPARgamma expressed in CV1 cells co-expressing tk-PPRE-luciferase vector assessed as transient transactivation at 20 uM after 24 hrs by luciferase reporter gene transactivation assay relative to rosiglitazone; procedure, shortened: as §1
T2 sequence (whole entry): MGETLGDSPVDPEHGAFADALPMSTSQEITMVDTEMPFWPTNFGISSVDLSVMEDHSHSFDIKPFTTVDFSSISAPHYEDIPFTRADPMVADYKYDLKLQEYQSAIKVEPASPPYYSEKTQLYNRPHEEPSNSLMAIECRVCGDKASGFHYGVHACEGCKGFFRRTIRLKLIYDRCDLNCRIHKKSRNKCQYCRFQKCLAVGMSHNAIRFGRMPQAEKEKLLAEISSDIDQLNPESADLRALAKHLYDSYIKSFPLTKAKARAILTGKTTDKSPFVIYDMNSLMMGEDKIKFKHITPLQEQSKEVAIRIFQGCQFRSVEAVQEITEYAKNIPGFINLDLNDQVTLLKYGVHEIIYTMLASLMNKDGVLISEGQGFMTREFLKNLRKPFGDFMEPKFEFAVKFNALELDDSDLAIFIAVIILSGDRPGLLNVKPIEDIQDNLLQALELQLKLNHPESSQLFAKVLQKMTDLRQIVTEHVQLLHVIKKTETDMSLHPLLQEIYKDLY

[3] = molecular target: T3, Peroxisome proliferator-activated receptor delta (Mus musculus) (UniProt P35396); assay: Agonist activity at mouse PPARdelta expressed in CV1 cells co-expressing tk-PPRE-luciferase vector assessed as transient transactivation at 20 uM after 24 hrs by luciferase reporter gene transactivation assay relative to GW0742; procedure, shortened: as §1
T3 sequence (whole entry): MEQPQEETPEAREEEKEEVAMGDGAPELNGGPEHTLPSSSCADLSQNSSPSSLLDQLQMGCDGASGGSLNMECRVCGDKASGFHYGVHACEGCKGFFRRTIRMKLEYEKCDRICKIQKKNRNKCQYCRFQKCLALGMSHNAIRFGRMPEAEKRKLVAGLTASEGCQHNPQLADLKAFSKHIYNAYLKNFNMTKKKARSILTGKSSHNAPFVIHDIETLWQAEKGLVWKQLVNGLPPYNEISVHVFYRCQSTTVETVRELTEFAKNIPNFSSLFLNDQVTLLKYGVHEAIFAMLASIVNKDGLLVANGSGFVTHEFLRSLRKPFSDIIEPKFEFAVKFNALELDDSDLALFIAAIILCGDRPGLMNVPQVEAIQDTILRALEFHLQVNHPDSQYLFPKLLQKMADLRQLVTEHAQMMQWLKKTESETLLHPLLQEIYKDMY

| Compound | Activity [1] | Activity [2] | Activity [3] |
| --- | --- | --- | --- |
| CCn1c(C(=O)O)cc2ccc(OCCN(C)c3nc4ccccc4s3)cc21 | 16.7% | 66.4% | 68.8% |
| CN(CCOc1ccc2c(c1)c(CC(=O)O)cn2C)c1nc2ccccc2o1 | 28% | 58.6% | inactive |
| COC(=O)Cc1cn(C(=O)c2ccc(Cl)cc2)c2ccc(OCCCN(C)c3nc4ccccc4o3)cc12 | inactive | 28.9% | 18.3% |
| CN(CCOc1ccc2cc(C(=O)O)n(C)c2c1)c1nc2ccccc2s1 | 13.6% | 29.6% | 27.9% |
| CCn1cc(CC(=O)O)c2cc(OCCN(C)c3nc4ccccc4o3)ccc21 | inactive | 66.7% | 32.9% |
| CN(CCCOc1ccc2c(c1)c(CC(=O)O)cn2CC(=O)O)c1nc2ccccc2o1 | inactive | inactive | inactive |
| CN(CCOc1ccc2cc(C(=O)O)n(Cc3ccccc3)c2c1)c1nc2ccccc2o1 | 10% | 43.9% | 33.4% |
| CN(CCOc1ccc2cc(C(=O)O)[nH]c2c1)c1nc2ccccc2o1 | inactive | inactive | inactive |
| CN(CCOc1ccc2[nH]cc(CC(=O)O)c2c1)c1nc2ccccc2o1 | inactive | 28.1% | inactive |
| CN(CCCOc1ccc2c(c1)c(CC(=O)O)cn2Cc1ccc(F)cc1)c1nc2ccccc2o1 | 13.3% | 15.8% | inactive |
| COC(=O)Cc1cn(CC(=O)OC)c2ccc(OCCCN(C)c3nc4ccccc4o3)cc12 | inactive | 37.1% | inactive |

Second part, the molecule after the results:

| Activity [1] | Activity [2] | Activity [3] | Compound |
| --- | --- | --- | --- |
| inactive | 42.1% | inactive | COC(=O)Cc1c[nH]c2ccc(OCCCN(C)c3nc4ccccc4o3)cc12 |
| inactive | 18.3% | inactive | CN(CCCOc1ccc2[nH]cc(CC(=O)O)c2c1)c1nc2ccccc2o1 |
| inactive | inactive | inactive | COC(=O)Cc1cn(Cc2ccc(F)cc2)c2ccc(OCCCN(C)c3nc4ccccc4o3)cc12 |
| inactive | 23.3% | inactive | CCn1c(C(=O)O)cc2ccc(OCCN(C)c3nc4ccccc4o3)cc21 |
| inactive | inactive | 14.6% | CN(CCOc1ccc2cc(C(=O)O)[nH]c2c1)c1nc2ccccc2s1 |
| inactive | inactive | inactive | CN(CCOc1ccc2cc(C(=O)O)n(C)c2c1)c1nc2ccccc2o1 |
